Screens deposited in PubChem BioAssay by Johns Hopkins Ion Channel Center.
TRPC4 inh = blocks the mouse TRPC4 cation channel | Q9QUQ5 | HEK293 TRPC4beta/mu-opioid, DAMGO-evoked Fluo4 calcium flux; hits give low values | B-score at 10 µM | hit rate 0.39% among 300,000 | AID 2247;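 active = B-score over 3 SD under the library average, no early fluorescence shift, positive overall ratio signal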
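Assay system: TRPC4beta/mu-opioid receptor HEK293 cell line; compound dosing: single concentration per test compound; detection: Fluo4 Ca2+ flux fluorescence; evaluation: per-well B score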
TRPC4 agonist = activators of mouse TRPC4 channel. AID 2237. B-score at 10 µM. HEK293 TRPC4beta/mu-opioid, Fluo4 calcium fluorescence; hits give high values. Q9QUQ5. hit rate 0.49% among 310,000;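 active = B-score above 5 SD of library B-scores, and initial fluorescence ratio not above library mean plus 5 SD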;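 note: positive B-score marks a calcium rise read as TRPC4 activation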
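Material: HEK293 stable line with TRPC4beta plus mu-opioid receptor; technique: Fluo4 calcium-sensitive dye fluorescence, kinetic, 1 Hz baseline; timing: Fluo4 dye loading 45 min at room temperature, 110 s recording; controls: assay buffer as low control, maximal DAMGO as high control; read-out: integrated baseline-normalised fluorescence ratio, converted to per-well B score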
TRPC6 activator = activates the mouse TRPC6 cation channel | Q61143 | HEK293-TRPC6 membrane potential dye fluorescence; hits give high values | B-score at 10 µM | hit rate 0.13% among 310,000 | AID 2550;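 active = B-score of the integrated fluorescence ratio above library mean plus 3 SD, and starting fluorescence ratio within library mean plus 5 SD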;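 note: higher score means more depolarization so channel activation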
Target sequence (Q61143 whole entry, looked up): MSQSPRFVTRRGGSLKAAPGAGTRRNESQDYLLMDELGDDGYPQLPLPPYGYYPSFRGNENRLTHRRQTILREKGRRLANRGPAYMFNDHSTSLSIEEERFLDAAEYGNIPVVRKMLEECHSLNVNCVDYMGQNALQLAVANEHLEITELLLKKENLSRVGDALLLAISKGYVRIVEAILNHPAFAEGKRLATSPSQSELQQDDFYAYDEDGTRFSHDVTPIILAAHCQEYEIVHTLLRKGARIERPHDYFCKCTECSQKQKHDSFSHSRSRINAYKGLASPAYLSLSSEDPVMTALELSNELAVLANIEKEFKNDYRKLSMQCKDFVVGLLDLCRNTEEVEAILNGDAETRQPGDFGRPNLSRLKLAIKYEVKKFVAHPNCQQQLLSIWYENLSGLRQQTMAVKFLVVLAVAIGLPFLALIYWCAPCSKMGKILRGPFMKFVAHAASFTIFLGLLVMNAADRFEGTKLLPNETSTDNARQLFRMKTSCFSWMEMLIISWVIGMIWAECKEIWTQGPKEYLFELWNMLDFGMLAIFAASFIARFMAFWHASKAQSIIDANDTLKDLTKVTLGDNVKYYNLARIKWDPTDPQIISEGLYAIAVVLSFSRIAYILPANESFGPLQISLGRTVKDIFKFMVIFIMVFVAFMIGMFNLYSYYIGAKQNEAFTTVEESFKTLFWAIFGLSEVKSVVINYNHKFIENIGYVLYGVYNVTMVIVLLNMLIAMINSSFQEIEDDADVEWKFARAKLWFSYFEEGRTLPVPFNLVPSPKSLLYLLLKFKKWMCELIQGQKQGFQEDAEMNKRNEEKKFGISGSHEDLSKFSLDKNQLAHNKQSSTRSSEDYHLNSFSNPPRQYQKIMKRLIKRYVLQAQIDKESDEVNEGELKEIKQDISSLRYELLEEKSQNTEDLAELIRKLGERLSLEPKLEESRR
TRPC6 inhibitor = inhibitors of mouse TRPC6 channel | Q61143 | HEK293-TRPC6, membrane potential dye, ACh-evoked depolarization; hits give low values | B-score at 10 µM | hit rate 1.1% among 310,000;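 active = B-score under library mean minus 3 SD, initial fluorescence not abnormally high, positive integrated signal ratio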;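 note: B-score derived from integrated fluorescence ratio over the kinetic read; more negative B-score means stronger inhibition of depolarization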
TRPC4 PAM = allosterically enhances the mouse TRPC4 cation channel | HEK293 TRPC4beta/mu-opioid, DAMGO EC20, Fluo-4 Ca2+ flux; hits give high values | hit rate 0.42% among 310,000 | Q9QUQ5 | B-score at 10 µM;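 active = B-score of calcium response area above 5 SD of library B-scores, with initial fluorescence ratio within 5 SD of library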;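 note: B-score of integrated fluorescence ratio over time as area under calcium response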
Numbers without * were called inactive. Shown are actives, neighbours in structure and some others; about 2.3% of the full set was active somewhere.

COc1cccc(OCC(=O)NC2CCCCC2)c1 was read as TRPC4 inh inactive, TRPC4 agonist inactive, TRPC6 activator inactive, TRPC6 inhibitor inactive and TRPC4 PAM 31*.
For CCN(CC)CCn1c2ccccc2c2n[nH]c(=S)nc21 the results were TRPC4 inh inactive, TRPC4 agonist 63*, TRPC6 activator inactive, TRPC6 inhibitor inactive and TRPC4 PAM inactive.
`CCC(C(=O)NCCc1c[nH]c2ccc(C)cc12)c1ccccc1` (configuration not stated) gave TRPC4 inh inactive, TRPC4 agonist inactive, TRPC6 activator inactive, TRPC6 inhibitor inactive and TRPC4 PAM inactive.
`O=C(CN1C(=O)C2C3CCC(C3)C2C1=O)OCC(=O)c1ccccc1` (configuration not stated) gave TRPC4 inh inactive, TRPC4 agonist inactive, TRPC6 activator inactive, TRPC6 inhibitor inactive and TRPC4 PAM inactive.
For COc1ccc(-c2c(C)[nH]n3c(=O)c(Cc4ccccc4)c(C)nc23)cc1 the results were TRPC4 inh -6*, TRPC4 agonist inactive, TRPC6 activator inactive, TRPC6 inhibitor inactive and TRPC4 PAM inactive.
Screening COCc1cc(C)c2c(N)c(C#N)sc2n1 returned TRPC4 inh inactive, TRPC4 agonist inactive, TRPC6 activator inactive, TRPC6 inhibitor inactive and TRPC4 PAM inactive.
`Cc1cccc(NC(=O)COn2nnc3ccc(S(C)(=O)=O)cc32)c1` gave TRPC4 inh inactive, TRPC4 agonist inactive, TRPC6 activator inactive, TRPC6 inhibitor inactive and TRPC4 PAM inactive.
For COc1cc(C(=O)NCC(c2cccs2)N(C)C)cc(Cl)c1OC(C)C (configuration not stated) the results were TRPC4 inh inactive, TRPC4 agonist 63*, TRPC6 activator inactive, TRPC6 inhibitor inactive and TRPC4 PAM inactive.
COc1ccc(-c2cc(C3CCN(c4cc(Cl)nc(N)n4)CC3)[nH]n2)cc1 was read as TRPC4 inh inactive, TRPC4 agonist inactive, TRPC6 activator inactive, TRPC6 inhibitor inactive and TRPC4 PAM 38*.
Screening COc1ccc(CCNC/C=C/c2ccccc2)cc1 returned TRPC4 inh inactive, TRPC4 agonist 106*, TRPC6 activator inactive, TRPC6 inhibitor inactive and TRPC4 PAM inactive.
For Fc1ccc(C(c2nnnn2Cc2ccco2)N2CCN(C3CCCCC3)CC2)cc1 (configuration not stated) the results were TRPC4 inh inactive, TRPC4 agonist 196*, TRPC6 activator inactive, TRPC6 inhibitor inactive and TRPC4 PAM inactive.
For COCCNCC(=O)N1CCCCCC1 the results were TRPC4 inh inactive, TRPC4 agonist inactive, TRPC6 activator inactive, TRPC6 inhibitor inactive and TRPC4 PAM inactive.
Screening CCOc1ccc2nc(C)cc(Nc3ccc(N4CCOCC4)cc3)c2c1 returned TRPC4 inh inactive, TRPC4 agonist inactive, TRPC6 activator inactive, TRPC6 inhibitor inactive and TRPC4 PAM inactive.
CC(=O)Nc1ccc(SCC(=O)Nc2ccc(Cl)cn2)cc1 was read as TRPC4 inh inactive, TRPC4 agonist inactive, TRPC6 activator inactive, TRPC6 inhibitor inactive and TRPC4 PAM inactive.
For Cc1noc(C)c1CCC(=O)NC1CCCN(Cc2ccc(CC(C)C)cc2)C1 (configuration not stated) the results were TRPC4 inh inactive, TRPC4 agonist 101*, TRPC6 activator inactive, TRPC6 inhibitor inactive and TRPC4 PAM inactive.
For O=C(CCc1ccccc1)NC(=S)Nc1ccccc1[N+](=O)[O-] the results were TRPC4 inh inactive, TRPC4 agonist inactive, TRPC6 activator inactive, TRPC6 inhibitor inactive and TRPC4 PAM inactive.
`CC1(c2ccccc2)CC(C)(C)N(C(=O)C2CCCO2)c2ccccc21` (configuration not stated) gave TRPC4 inh -7*, TRPC4 agonist inactive, TRPC6 activator inactive, TRPC6 inhibitor inactive and TRPC4 PAM inactive.
For N#Cc1c(NCCCO)nc(-c2ccccc2)c2c1CCCC2 the results were TRPC4 inh inactive, TRPC4 agonist 49*, TRPC6 activator inactive, TRPC6 inhibitor inactive and TRPC4 PAM inactive.
Screening CCN(CC)CCCN(Cc1cc2cc3c(cc2[nH]c1=O)OCO3)C(=S)NCc1ccco1 returned TRPC4 inh inactive, TRPC4 agonist inactive, TRPC6 activator inactive, TRPC6 inhibitor inactive and TRPC4 PAM inactive.
`N#Cc1cnn(-c2cccc(Cl)c2)c1-n1cccc1` gave TRPC4 inh inactive, TRPC4 agonist inactive, TRPC6 activator inactive, TRPC6 inhibitor inactive and TRPC4 PAM inactive.
For O=C(O)C1CCCCC1C(=O)NCCc1ccc(F)cc1 (configuration not stated) the results were TRPC4 inh inactive, TRPC4 agonist inactive, TRPC6 activator inactive, TRPC6 inhibitor inactive and TRPC4 PAM 10*.
Brc1ccccc1OCCCCCN1CCOCC1 was read as TRPC4 inh inactive, TRPC4 agonist inactive, TRPC6 activator inactive, TRPC6 inhibitor inactive and TRPC4 PAM 11*.
Screening CN(CCc1ccccn1)C(=O)CC1C(=O)NCCN1Cc1ccc(-c2ccccc2)cc1 (configuration not stated) returned TRPC4 inh inactive, TRPC4 agonist 160*, TRPC6 activator inactive, TRPC6 inhibitor inactive and TRPC4 PAM inactive.
For O=C(CCC1CCCC1)c1c(O)c2ccccc2oc1=O the results were TRPC4 inh inactive, TRPC4 agonist 193*, TRPC6 activator inactive, TRPC6 inhibitor inactive and TRPC4 PAM inactive.
For Cc1nc2ccccc2c2oc(C(=O)N3CC(C)CC(C)C3)cc12 (configuration not stated) the results were TRPC4 inh inactive, TRPC4 agonist inactive, TRPC6 activator inactive, TRPC6 inhibitor inactive and TRPC4 PAM inactive.
CN(CCC#N)C(=O)c1cc2c(Cl)nc3ccccc3c2s1 was read as TRPC4 inh inactive, TRPC4 agonist inactive, TRPC6 activator inactive, TRPC6 inhibitor inactive and TRPC4 PAM inactive.
Screening COC(=O)Nc1nnc(-c2ccccc2Cl)s1 returned TRPC4 inh inactive, TRPC4 agonist inactive, TRPC6 activator inactive, TRPC6 inhibitor inactive and TRPC4 PAM inactive.
Screening Nc1nc2c(nc(SCc3ccccc3Br)n2[C@@H]2O[C@H](CO)[C@@H](O)[C@H]2O)c(=O)[nH]1 returned TRPC4 inh inactive, TRPC4 agonist inactive, TRPC6 activator inactive, TRPC6 inhibitor inactive and TRPC4 PAM inactive.
`CCOC(=O)Cn1c(=O)c(F)cn(Cc2ccc(OC)c([N+](=O)[O-])c2)c1=O` gave TRPC4 inh inactive, TRPC4 agonist inactive, TRPC6 activator inactive, TRPC6 inhibitor inactive and TRPC4 PAM inactive.
